16 molecules from publication PMC6658111 (Journal of molecular biology, 2018) can be followed below.

Several values for one entry are separate records, joined by “and”; a condition that tells them apart may be missing. Equal entries are not always repeated. Where two headings read alike, the source gives them in different places. Non-standard residues stand in square brackets, D forms with d. No end group written: not given here. pT = C[C@@H](OP(=O)(O)O)[C@H](N)C(=O)O; MBP = not defined here

For assay [1], the system named is wild type CaMKII kinase domain (residues 1–283). The format is binding. To be noted: ITC; for −TΔS: 25 °C, pH 7.5, Mg2+-AMPPNP, mean and standard deviation of the mean.
Assay [2] deals with CaMKII^K43M,D136N kinase domain. Put plainly: Isothermal titration calorimetry with K43M/D136N CaMKII kinase domain. It counts as binding, Drosophila. The settings on record: ITC, 25 °C, pH 7.5, Mg2+-AMPPNP, mean and standard deviation of the mean, n=3.
Assay [3] has as its system CaMKII^D136N kinase domain (residues 1–283). The format is binding. The settings on record: ITC, 25 °C, pH 7.5, Mg2+-AMPPNP, mean and standard deviation of the mean, n=4.
In assay [4] the test system is wild type CaMKII kinase domain. On the set-up: species or system Drosophila. The settings on record: LC-HRMS of final ITC mixture, Mg2+-AMPCP. The gist of the method:
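Sample is the end-point mixture of isothermal titration calorimetry at 25 °C. MBP-dEAG channel fragment was titrated into a cell holding the Drosophila CaMKII kinase domain (residues 1–283, E. coli-expressed, wild type or D136N), with one 2 μl injection then 27 × 10 μl. Partners were first co-dialysed against 25 mM HEPES pH 7.5, 150 mM KCl, 0.5 mM TCEP, then with 1 mM MgCl₂ + 250 μM nucleotide. Final composition was 5 mM MgCl₂ and 1 mM nucleotide.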

Another assay deals with wild type dEAG channel. Put plainly: Two-electrode voltage clamp in oocytes, wild type dEAG channel. To be noted: Xenopus laevis oocytes, co-expression with inactive kinase (K43M/D136N); n=6–8. The format is cell-based, Drosophila. The gist of the method:
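Xenopus oocytes were defolliculated with 75 µg/ml Liberase for 40–60 min in Ca²⁺-free ND96. Stage V–VI cells were injected with premixed channel and kinase cRNA, then kept 1–5 d at 16 °C in storage solution containing gentamycin. Currents were recorded by standard two-microelectrode voltage clamp under continuous perfusion with 96 mM NaCl, 2 mM KCl, 0.3 mM CaCl₂, 1 mM MgCl₂, 5 mM HEPES, pH 7.4.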

A further assay deals with T787A dEAG channel. Briefly: Two-electrode voltage clamp in oocytes, T787A dEAG channel. It counts as cell-based, Drosophila. To be noted: Xenopus laevis oocytes, n=7–10.
Sequence of T787A dEAG channel (Q02280 whole entry T787A, the tested form may be a part): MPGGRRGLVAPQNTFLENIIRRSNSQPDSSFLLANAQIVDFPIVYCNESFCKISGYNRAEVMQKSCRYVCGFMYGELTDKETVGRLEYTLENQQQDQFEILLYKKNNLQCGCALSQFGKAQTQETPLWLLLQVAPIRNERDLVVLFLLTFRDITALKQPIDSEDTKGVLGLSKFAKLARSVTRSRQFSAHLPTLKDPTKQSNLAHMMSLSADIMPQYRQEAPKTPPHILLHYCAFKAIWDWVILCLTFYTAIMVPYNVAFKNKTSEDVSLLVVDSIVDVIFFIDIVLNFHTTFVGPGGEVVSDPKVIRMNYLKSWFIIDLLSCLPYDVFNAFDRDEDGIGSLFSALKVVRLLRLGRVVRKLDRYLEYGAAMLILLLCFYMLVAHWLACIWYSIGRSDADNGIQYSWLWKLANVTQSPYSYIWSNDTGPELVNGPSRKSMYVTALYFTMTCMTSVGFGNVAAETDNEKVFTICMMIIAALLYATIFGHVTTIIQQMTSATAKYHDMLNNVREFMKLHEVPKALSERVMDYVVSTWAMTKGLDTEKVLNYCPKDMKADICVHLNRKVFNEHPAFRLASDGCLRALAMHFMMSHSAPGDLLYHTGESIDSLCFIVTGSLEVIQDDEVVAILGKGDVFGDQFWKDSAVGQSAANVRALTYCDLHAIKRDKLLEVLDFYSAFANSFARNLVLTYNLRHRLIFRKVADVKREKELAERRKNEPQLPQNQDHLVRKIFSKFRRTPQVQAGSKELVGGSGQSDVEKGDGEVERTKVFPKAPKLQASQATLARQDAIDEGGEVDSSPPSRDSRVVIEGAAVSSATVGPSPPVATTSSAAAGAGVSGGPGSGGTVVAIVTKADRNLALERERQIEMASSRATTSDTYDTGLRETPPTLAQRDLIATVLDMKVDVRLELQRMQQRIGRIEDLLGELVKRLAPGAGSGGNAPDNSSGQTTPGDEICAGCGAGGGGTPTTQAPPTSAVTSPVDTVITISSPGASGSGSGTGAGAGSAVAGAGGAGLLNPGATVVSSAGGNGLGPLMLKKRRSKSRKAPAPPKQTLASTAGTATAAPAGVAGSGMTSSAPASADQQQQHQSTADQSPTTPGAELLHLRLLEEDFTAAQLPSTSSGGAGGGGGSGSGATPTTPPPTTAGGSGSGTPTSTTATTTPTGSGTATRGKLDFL
Assay [5] addresses T1, wild type CaMKII kinase domain (residues 1–283) (Drosophila, UniProt Q00168 1-283). Put plainly: ITC.
Assay [6] addresses T1, wild type CaMKII kinase domain …. Put plainly: ITC. The source holds these as a separate data set.
The target in assay [7] is T2, CaMKII kinase domain D136N mutant (residues 1–283) (Drosophila, UniProt Q00168 1-283, D136N). Put plainly: crystal structure.
T2 sequence (Q00168 1-283 D136N): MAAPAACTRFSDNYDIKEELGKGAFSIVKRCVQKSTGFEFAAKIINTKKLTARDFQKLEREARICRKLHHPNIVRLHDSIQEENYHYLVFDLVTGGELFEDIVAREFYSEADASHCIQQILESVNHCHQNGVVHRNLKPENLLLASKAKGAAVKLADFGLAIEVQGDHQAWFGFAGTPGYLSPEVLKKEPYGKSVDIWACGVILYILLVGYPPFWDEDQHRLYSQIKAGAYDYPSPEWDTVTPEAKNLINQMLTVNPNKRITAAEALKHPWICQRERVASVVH
Assay [8] deals with T2, CaMKII kinase domain D136N mutant …. Briefly: ITC.
Assay [9] concerns the target T1, wild type CaMKII kinase domain …. Briefly: ITC. The source holds these as a separate data set.
Assay [10] has as its target T2, CaMKII kinase domain D136N mutant …. Put plainly: ITC. The source holds these as a separate data set.
The target in assay [11] is CaMKII kinase domain K43M/D136N mutant (Drosophila, UniProt Q00168 1-283, K43M | D136N). Put plainly: ITC.
Sequence of CaMKII kinase domain K43M/D136N mutant (Q00168 1-283 K43M/D136N): as the sequence (Q00168 1-283 D136N) above, with K43M counted along it
Where [12] appears, read: dEAGlong, individually fitted, n=4 (WT), n=3 (R784A, D789A).

T1 sequence (Q00168 1-283): as the sequence (Q00168 1-283 D136N) above, with N136D counted along it

In the case of “EAGlong^D789A: alanine mutant D789A of MBP-dEAGlong ({MBP}-VFPKAPKLQASQATLARQDTIAEGGEVDSSPPSRDSRVVIEGAAVSSATVGPS; reading uncertain)”, the “−TΔS” value in assay [1] (setting [12]) was 5.7 ± 2.3 kcal/mol.

On to “EAGlong^R784A: alanine mutant R784A of MBP-dEAGlong ({MBP}-VFPKAPKLQASQATLAAQDTIDEGGEVDSSPPSRDSRVVIEGAAVSSATVGPS; reading uncertain)”, for which the “−TΔS” value in assay [1] (setting [12]) is given as 4.4 ± 4.7 kcal/mol.

With “EAGshort: dEAG residues 768 to 795 with mutations S778N and T781K, fused to maltose-binding protein ({MBP}-VFPKAPKLQANQAKLARQDTIDEGGEVD; reading uncertain; also: N-terminal His6, state not given here)”, the “−TΔS” value in assay [1] (dEAGshort, wild type kinase, n=3) was 11.4 ± 0.9 kcal/mol; in [2], 8.7 ± 0.1 kcal/mol; in [3], 5.3 ± 3.8 kcal/mol. Also, in assay [4], the “phosphorylation state of fragment at end of ITC” value is listed as “dephosphorylated during the titration”.

For “dEAGlong^P: phosphorylated dEAGlong channel fragment used in crystal structure (VFPKAPKLQASQATLARQD[pT]IDEGGEVDSSPPSRDSRVVIEGAAVSSATVGPS; also: phosphothreonine at T787)”, the “affinity relative to typical kinase-substrate (KD ~200 μM)” value in assay [1] (fold tighter than expected for a kinase-substrate, typical KD from ref 27) is on record as “approximately 200 fold”.

On to “inactive Drosophila kinase: full-length Drosophila CaMKII with two point mutations (K43M/D136N) in the active site”, for which the “reduction of channel current” value in the assay on wild type dEAG channel was “more than 10 fold”. Further, in the assay on T787A dEAG channel, the “effect of co-expressed kinase on channel activity” value is “loss of measurable currents”.

B1: MBP-dEAG_(long) (wild-type Drosophila EAG CaMKII-binding fragment, residues 768 to 820, fused to maltose-binding protein) (domain or fragment, UniProt Q02280 768-820, looked up)
chain: {MBP}-VFPKAPKLQASQATLARQDTIDEGGEVDSSPPSRDSRVVIEGAAVSSATVGPS
modifications: reading uncertain
In the case of B1, in [5], binding was put at a Kd of 1 µM, the dH was -7.3 kcal/mol and the “stoichiometry N” value was 0.94. Besides, in assay [6], the Kd was found to be 0.674 µM, the dH was -17.3 kcal/mol and the “stoichiometry N” value was found to be 0.96.

B2: MBP-dEAG_(long) I788A (domain or fragment, Drosophila, UniProt Q02280 768-820, looked up)
chain: VFPKAPKLQASQATLARQDTADEGGEVDSSPPSRDSRVVIEGAAVSSATVGPS
For the molecule B2, in [6], the Kd was 80.3 µM; the dH was -10.5 kcal/mol; the “stoichiometry N” value was 0.667 and 1.09.

B3: MBP-dEAG_(long) E793A (domain or fragment, Drosophila, UniProt Q02280 768-820, looked up)
chain: VFPKAPKLQASQATLARQDTIDEGGAVDSSPPSRDSRVVIEGAAVSSATVGPS
Consider B3, for which, in assay [6], binding was put at a Kd of 1.68 µM, the dH is -16.7 kcal/mol and the “stoichiometry N” value stood at 0.978.

B4: MBP-dEAG_(long) E790A (domain or fragment, Drosophila, UniProt Q02280 768-820, looked up)
chain: VFPKAPKLQASQATLARQDTIDAGGEVDSSPPSRDSRVVIEGAAVSSATVGPS
As for B4, in assay [6], the Kd came out at 2.43 µM, the dH is -15.7 kcal/mol and the “stoichiometry N” value amounted to 1.06.

B5: MBP-dEAG_(long) Q785A (domain or fragment, Drosophila, UniProt Q02280 768-820, looked up)
chain: VFPKAPKLQASQATLARADTIDEGGEVDSSPPSRDSRVVIEGAAVSSATVGPS
For B5, in assay [6], the Kd was 12.6 µM; the dH was -18.5 kcal/mol; the “stoichiometry N” value was 0.747 and 0.664.

B6: MBP-dEAG_(long) D789A (domain or fragment, Drosophila, UniProt Q02280 768-820, looked up)
chain: VFPKAPKLQASQATLARQDTIAEGGEVDSSPPSRDSRVVIEGAAVSSATVGPS
Consider B6, for which, in [6], the Kd amounted to 7.3 µM, the dH was -12.7 kcal/mol and the “stoichiometry N” value came out at 1.02.

B7: MBP-dEAG_(long) R784A (domain or fragment, Drosophila, UniProt Q02280 768-820, looked up)
chain: VFPKAPKLQASQATLAAQDTIDEGGEVDSSPPSRDSRVVIEGAAVSSATVGPS
In the case of B7, in [6], the affinity, expressed as Kd, was 47 µM; the dH was -10.3 kcal/mol; the “stoichiometry N” value was found to be 0.85.

B8: MBP-dEAG_(long) L782A (domain or fragment, Drosophila, UniProt Q02280 768-820, looked up)
chain: VFPKAPKLQASQATAARQDTIDEGGEVDSSPPSRDSRVVIEGAAVSSATVGPS
Regarding B8, in assay [6], the Kd worked out at 24.6 µM; the dH is -3.75 kcal/mol; the “stoichiometry N” value is 1.28 and 0.645.

B9: phosphorylated dEAG_(long) channel fragment (dEAG_(long)^P), MBP removed (domain or fragment, Drosophila, UniProt Q02280 768-820, looked up)
chain: VFPKAPKLQASQATLARQD[pT]IDEGGEVDSSPPSRDSRVVIEGAAVSSATVGPS
modifications: also: phosphothreonine at T787
On to B9, for which the binding result in assay [7] is on record as “binds”.

Consider VFPKAPKLQANQAKLARQDTIDEGGEVD (domain or fragment, UniProt Q02280 768-795, looked up), for which the Kd in [8] stood at 0.216 µM; in [9] it was 0.094 µM; in assay [10] it was 0.197 µM; in assay [11], 0.173 µM. For the same molecule, the dH is -16.3 kcal/mol in assay [8], -21 kcal/mol in assay [9], -14.5 kcal/mol in [10] and -18 kcal/mol in assay [11]. The “stoichiometry N” value turned out to be 0.83 in assay [8], 0.86 in [9], 0.81 in assay [10] and 0.79 in assay [11].

Consider {MBP}-VFPKAPKLQANQAKLARQD[pT]IDEGGEVD (domain or fragment, Drosophila, UniProt Q02280 768-795, looked up, reading uncertain) [MBP-dEAG_(short)^P (phosphorylated dEAG_(short), phosphorylated at T787)], for which, in assay [8], binding was put at a Kd of 0.000475 µM, the dH was -8.9 kcal/mol and the “stoichiometry N” value came out at 1.07.
